Data on one compound can be found in ChEMBL document CHEMBL3853327 (J Med Chem, 2016).

The test system of data set [1] is Mus musculus. The experiment in a line: Acute toxicity in Kunming mouse assessed as mortality at 2000 mg/kg, ig after 1 week. In kind it is organism-based. Particulars: in vivo, po, 168 h. In a few lines:
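Kunming mice (18−22 g), fasted 12 h, then given a single intragastric dose suspended in PEG-400 (100 or 200 mg·mL−1 for 1000 or 2000 mg·kg−1). Six mice per dose group, half male and half female. Deaths and body-weight gain followed for 1 week.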

Data set [2] can be described thus: Cmax in Sprague-Dawley rat plasma at 16 mg/kg administered through oral gavage measured at 5 mins to 24 hrs post dosing by LC/MS analysis. It counts as ADME, organism-based. Set-up: dose 16 mg/kg, route oral. Particulars: in vivo. In a few lines:
(§1)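 Male Sprague-Dawley rats, ten randomly split into two groups (n = 5), single gavage dose of 8 or 16 mg·kg−1 in PEG 400/normal saline (70/30, V/V). Jugular sinus blood into heparinized tubes at 5 min to 24 h; plasma separated at 2200g for 8 min, stored −20 °C. Methanol precipitation with internal standard, LC-MS quantitation against plasma standard curves. Parameters reported as mean ± SD.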

The test system of data set [3] is Human immunodeficiency virus 1. Nature of the data set: Potency index, ratio of ETV EC50 to compound EC50 for HIV1 3B harboring reverse transcriptase YI88L mutant infected in human MT4 cells. In kind it is functional.
Data set [4] has as its system Human immunodeficiency virus 1. The experiment in a line: Fold resistance, ratio of EC50 for HIV1 3B harboring reverse transcriptase Y181C mutant infected in human MT4 cells to EC50 for wild type HIV1 3B harboring reverse transcriptase infected in human MT4 cells. It counts as functional. In a few lines: (§2)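 Fold resistance is the EC50 against the mutant HIV-1 strain divided by the EC50 against WT IIIB. Both EC50s come from the MT-4 MTT cytoprotection assay (5-day read, 100−300 CCID50 inoculum).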

For data set [5], the system named is Human immunodeficiency virus 1. Nature of the data set: Antiviral activity against HIV1 3B harboring reverse transcriptase E138K mutant infected in human MT4 cells assessed as protection against virus induced cytotoxicity after 5 days by MTT assay. In kind it is functional, cell-based. Conditions: Human immunodeficiency virus 1, 3B, MT4, 120 h. In outline: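 MTT cytopathicity assay in MT-4 cells (6 × 10^5 cells/mL). Compounds serially diluted 5-fold in triplicate wells, run in parallel on infected and mock-infected cells. Virus added at 100−300 CCID50 per well. Viability read spectrophotometrically at 540 and 690 nm after 5 days, using the median OD of three wells. EC50 is the concentration giving 50% protection from viral cytopathogenicity.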
(In general: Formazan colour is commonly taken as a measure of viable cells.)

A short description of data set [6]: VRT (0 to infinity) in Sprague-Dawley rat plasma at 16 mg/kg administered through oral gavage measured at 5 mins to 24 hrs post dosing by LC/MS analysis. In kind it is ADME, organism-based. Particulars: in vivo. In a few lines: as §1
Data set [7] can be described thus: Apparent volume of distribution during terminal phase in Sprague-Dawley rat plasma at 16 mg/kg administered through oral gavage measured at 5 mins to 24 hrs post dosing by LC/MS analysis. It counts as ADME, organism-based. Particulars: read-out: Vz/F. In outline:
as §1

The nature of data set [8]: Tmax in Sprague-Dawley rat plasma at 8 mg/kg administered through oral gavage measured at 5 mins to 24 hrs post dosing by LC/MS analysis. In kind it is ADME, organism-based. Conditions: in vivo. In a few lines:
as §1

Data set [9] deals with Human immunodeficiency virus 1. Nature of the data set: Fold resistance, ratio of EC50 for HIV1 3B harboring reverse transcriptase L100I mutant infected in human MT4 cells to EC50 for wild type HIV1 3B harboring reverse transcriptase infected in human MT4 cells. In kind it is functional. In outline:
as §2

Data set [10] in a line: AUC (0 to t) in Sprague-Dawley rat plasma at 8 mg/kg administered through oral gavage measured at 5 mins to 24 hrs post dosing by LC/MS analysis. Set-up: dose 8 mg/kg, time 0.083-24 hr, route oral. It counts as ADME, organism-based. In outline: as §1

A value given as a limit tells only on which side of the number the result lay.

As a reminder, the Cmax is the maximum level reached in the sampled fluid or tissue. For orientation: EC50 means the concentration needed to bring the measured effect to its halfway point. One may read the Tmax as the time at which the peak concentration occurs. A word on the AUC(0-t): it is exposure summed from dosing to a finite time, without extrapolation to infinity. The low end stands for low exposure, the high end for high exposure. Consider `Cc1cc(C#N)cc(C)c1Oc1nc(NC2CCN(Cc3ccc(S(N)(=O)=O)cc3)CC2)nc2ccsc12`, for which, in data set [1], the Activity entry was “Non-Toxic”. Further, the Cmax in data set [2] was found to be 472 ng/mL. The “Ratio EC50” value was 7 in data set [3], under 3 in data set [4] and under 3 in [9]. Besides, the EC50 in [5] turned out to be 2.9 nM. Also, the VRT in data set [6] came out at 25.29 hr2. The Vd/F in data set [7] stood at 50.1 L/kg. In data set [8], the Tmax came to 1 h. In addition, the AUC(0-t) in [10] turned out to be 1680 ng·h/mL.
